Measured values collected from several papers.
Protocols differ between the studies behind these lines.

Cc1cc(Nc2ccc(S(F)(F)(F)(F)F)cc2)n2ccnc2n1
kinetic solubility (simulated gastric fluid; pH 2, acidic): > 285 µM

CNC(=O)[C@H](Cc1c[nH]cn1)NC(=O)CN(CC(=O)O)Cc1ccccc1
kinetic solubility (PBS; 24 h, pH 7.4): 151 µM

CCn1cc(-c2cc(Cn3ccnc3)cc3c2OCCN([C@H](c2cc(OC)ccn2)C2CC2)C3=O)c(C(F)(F)F)n1
kinetic solubility (PBS; 1 h, pH 7.4): 74 µM

CCCCOC(=O)NS(=O)(=O)c1sc(CC(C)C)cc1-c1ccc(OC(F)(F)F)c(Cn2ccnc2)c1
kinetic solubility (aqueous buffer; pH 7.4, 37 °C): 52 µM

CNC(=O)[C@H](Cc1c[nH]cn1)NC(=O)CN(CCCc1ccccc1)CC(=O)OC
kinetic solubility (PBS; 24 h, pH 7.4): 179 µM

Cc1cc(Nc2ccc(C(F)(F)F)cc2)c2ccccc2n1
kinetic solubility (PBS; pH 6.5): 83 µM

C=CC(=O)Nc1cc(Nc2nccc(Nc3cc(Cl)c(F)cc3C(C)(C)O)n2)c(OC)cc1N1CC[C@@H](N(C)C)C1
kinetic solubility (aqueous buffer; pH 7.4): 616 µM

CC(=O)Nc1cc(Nc2cc(NC3CC3)n3ncc(C#N)c3n2)ccc1N1CCC[C@H](O)C1
kinetic solubility (shake flask; PBS; 24 h, pH 7.4, 22 °C): 37 µg/mL

O=C(/C=C/c1cccnc1)NCCCCC1CCN(C(=O)c2ccccc2)CC1
kinetic solubility (PBS; 90 min, pH 7.4): 225 µM

Cc1noc([C@H](Cc2c[nH]cn2)NC(=O)CN(CCCc2ccccc2)CC(=O)O)n1
kinetic solubility (PBS; 24 h, pH 7.4): 198 µM

CCCCOC(=O)NS(=O)(=O)c1sc(CC(C)C)cc1-c1ccc2c(c1)CN(C(C)=O)CC2
kinetic solubility (aqueous buffer; pH 7.4, 37 °C): 31 µM

CN[C@H]1CCN(c2ccc(Nc3cc(NC4CC4)n4ncc(C#N)c4n3)cc2NC(C)=O)C1
kinetic solubility (shake flask; PBS; 24 h, pH 7.4, 22 °C): 49 µg/mL

CCCC#Cc1ccc([C@@H](CO)C(=O)N[C@H](C)c2ccccc2)cc1
kinetic solubility (PBS; pH 7.4): 7.4 µM

CC(=O)Nc1cc(Nc2cc(NC3CC3)n3ncc(C#N)c3n2)ccc1N[C@@H]1CCCOC1
kinetic solubility (shake flask; PBS; 24 h, pH 7.4, 22 °C): 2.4 µg/mL

Fc1ccc(Nc2c(-c3ccccn3)nc3ccc(C4CC4)cn23)cc1
kinetic solubility (aqueous buffer; 24 h): 3 µM

CN[C@H]1CCCN(c2ccc(Nc3cc(NC4CC4)n4ncc(C#N)c4n3)cc2NC(C)=O)C1
kinetic solubility (shake flask; PBS; 24 h, pH 7.4, 22 °C): 54 µg/mL

COC(=O)CN(CC(=O)N[C@@H](Cc1c[nH]cn1)C(=O)OC)Cc1ccccc1
kinetic solubility (PBS; 24 h, pH 7.4): 191 µM

CC(=O)Nc1cc(Nc2cc(NC3CC3)n3ncc(C#N)c3n2)ccc1N(C)[C@@H]1CCOC1
kinetic solubility (shake flask; PBS; 24 h, pH 7.4, 22 °C): 25 µg/mL

CNC(=O)[C@H](Cc1c[nH]cn1)NC(=O)CN(CCCc1ccccc1)CC(=O)O
kinetic solubility (PBS; 24 h, pH 7.4): 170 µM

CC(=O)Nc1cc(Nc2cc(NC3CC3)n3ncc(C#N)c3n2)ccc1N(C)CC1COC1
kinetic solubility (shake flask; PBS; 24 h, pH 7.4, 22 °C): 0.2 µg/mL

CCCCOC(=O)NS(=O)(=O)c1sc(CC(C)C)cc1-c1ccc2c(c1)CN(C(C)=O)C2
kinetic solubility (aqueous buffer; pH 7.4, 37 °C): 30 µM
